# TNAP inh noacc: blocks human TNAP activity with no phosphate acceptor present; P05186; purified TNAP, CDP-star luminescence, 30 min; inhibition, % at 20 µM; 200,000 compounds, 0.26% hits; AID 1012;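 active = tissue-nonspecific alkaline phosphatase inhibition above about 50% at 20 µM in the single-dose screen, limit read from the data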;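 note: 0% = DMSO negative control and 100% = EDTA positive control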
# TNAP act hi DEA: increases human TNAP activity under high phosphate acceptor concentration | purified TNAP, CDP-star luminescence, 1 M DEA, 30 min; hits give high values; 0 = EDTA background, 1 = DMSO-only activity | activation factor at 20 µM | 200,000 tested, under 10 active;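 active = activation factor at least 2 at 20 µM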
#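 Control set: EDTA negative control, DMSO positive control / Assay system: human TNAP / Quantity: TNAP 1/800 final / Evaluation: TNAP activation factor scaled between EDTA and DMSO control wells / Measured by: luminescent substrate turnover signal / Compound dosing: one dose, 20 µM / Times: 30 min enzyme reaction at room temperature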
# CHT block: inhibits the human high affinity choline transporter; 310,000 compounds, 0.86% hits; AID 488975; B-score at 10 µM; CHT-expressing cells, membrane potential dye, choline response; hits give low values;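 active = B-score over 3 SD under the library average, and starting fluorescence ratio not unusually high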;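 note: choline stimulus applied at its EC90 after an EC20 pre-addition; B-score computed on integrated fluorescence ratio after choline addition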
# TNAP inh hi DEA: inhibitors of human TNAP at high phosphate acceptor concentration; inhibition, % at 20 µM; AID 1135; P05186; 200,000 compounds, 0.03% hits; purified TNAP, CDP-star luminescence, 1 M DEA;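 active = over 50% inhibition of tissue-nonspecific alkaline phosphatase at 20 µM in the single-dose screen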;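 note: plate controls were DMSO wells for no effect and EDTA-quenched wells as full inhibition for full effect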
# CHT allo act: allosteric activators of human choline transporter CHT | Q9GZV3 | CHT-expressing cells, membrane potential dye, choline EC20; hits give high values; LV-AA mutant CHT in HEK293 cells | B-score at 10 µM | 310,000 compounds, 0.49% hits;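 active = initial fluorescence not abnormally high and integrated response B-score, plate-corrected, over 3 SD above library mean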
# ABCB6 inh MLPCN: blocks the human ABCB6 transporter; Q9NP58; K562-ABCB6 porphyrin accumulation, flow cytometry, 1 h; hits give low values; fluorescence ratio to DMSO, % at 10 µM; 360,000 compounds, 0.19% hits; AID 602162;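 active = fluorescence ratio to DMSO below 75%, the collection mean minus 3 SD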;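 note: signal is porphyrin accumulated inside mitochondria; 100% equals median channel fluorescence of DMSO control wells; lower ratio means ABCB6 inhibition with less porphyrin fluorescence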
# Target sequence (Q9NP58 whole entry, looked up): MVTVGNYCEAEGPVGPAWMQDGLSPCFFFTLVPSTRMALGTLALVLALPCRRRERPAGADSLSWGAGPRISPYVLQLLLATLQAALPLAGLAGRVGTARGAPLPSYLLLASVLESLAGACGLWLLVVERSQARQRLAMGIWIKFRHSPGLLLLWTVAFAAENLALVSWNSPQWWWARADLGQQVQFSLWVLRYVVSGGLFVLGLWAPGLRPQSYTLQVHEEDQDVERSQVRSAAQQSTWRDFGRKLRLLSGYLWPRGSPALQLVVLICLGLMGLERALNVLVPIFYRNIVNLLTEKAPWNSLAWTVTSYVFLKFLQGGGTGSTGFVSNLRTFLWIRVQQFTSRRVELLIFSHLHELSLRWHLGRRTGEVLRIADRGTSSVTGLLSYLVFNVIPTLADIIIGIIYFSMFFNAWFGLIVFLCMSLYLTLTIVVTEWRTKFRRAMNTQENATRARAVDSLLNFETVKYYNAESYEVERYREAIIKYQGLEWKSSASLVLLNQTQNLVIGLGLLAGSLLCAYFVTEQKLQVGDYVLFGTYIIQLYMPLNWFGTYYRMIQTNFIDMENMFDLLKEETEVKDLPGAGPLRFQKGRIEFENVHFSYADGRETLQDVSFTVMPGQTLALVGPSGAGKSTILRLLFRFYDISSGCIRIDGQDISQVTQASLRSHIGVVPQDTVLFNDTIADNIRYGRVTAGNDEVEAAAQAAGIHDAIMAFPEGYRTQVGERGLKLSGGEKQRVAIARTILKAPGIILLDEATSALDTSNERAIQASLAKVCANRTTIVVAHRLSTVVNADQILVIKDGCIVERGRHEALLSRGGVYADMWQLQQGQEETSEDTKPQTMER
# ABCB6 inh CP1: human ABCB6 transporter inhibition; shares compounds with ABCB6 inh MLPCN; ratio response (% of DMSO), % at 10 µM; 700 tested, under 10 active; K562-ABCB6 porphyrin accumulation, flow cytometry, 1 h; hits give low values; AID 602430;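 active = repeat-averaged ratio response below 75% of DMSO, the collection mean minus 3 SD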;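 note: median porphyrin fluorescence at 575 nm with 488 nm excitation from mitochondria; lower ratio means less porphyrin signal so ABCB6 inhibition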
# K562 vector FC: effect in K562 cells lacking ABCB6, counter-screen; AID 624484; K562 empty-vector cells, flow cytometry fluorescence, 1 h; shares compounds with ABCB6 inh MLPCN; percent response (fluorescence), % at 100 µM; 25 tested, under 10 active;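 active = compounds whose half-maximal effective concentration is below 100 µM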
# Starred values were filed as active, the others as inactive; i = inactive; . = not tested or not shown. Only some compounds are listed: those with a hit (about 1.4% of all), similar ones and a draw of the others.
SMILES,TNAP inh noacc,TNAP act hi DEA,CHT block,TNAP inh hi DEA,CHT allo act,ABCB6 inh MLPCN,ABCB6 inh CP1,others
COc1cc(C(=O)OCCCN(C)C)cc(OC)c1OC,.,.,i,.,i,102,.,
O=c1[nH]cnc2c1sc(=S)n2-c1ccccc1,-11,1,i,0,i,65*,100,
CC(Sc1nc2ccccc2c(=O)n1C)C(=O)N(C)C1CCCCC1 (configuration not stated),.,.,i,.,i,74*,100,
Cc1cccc(C)c1NC(=O)c1nc(S(=O)(=O)Cc2ccccc2)ncc1Cl,.,.,i,.,i,93,.,K562 vector FC=237
CCOC(=O)N1CCN(S(=O)(=O)c2ccc(F)c(C(=O)Nc3cccc(C)c3C)c2)CC1,7,1,i,-5,i,72*,99,
COCC1CCCN(C(=O)c2ccc(OC3CCN(Cc4ccccn4)CC3)cc2)C1 (configuration not stated),-7,1.1,i,-6,i,12*,95,
CC(C)C1C(=O)N(Cc2cn(Cc3ccco3)nn2)CCS(=O)(=O)N1Cc1ccc(-c2ccc(F)cc2)cc1 (configuration not stated),.,.,.,.,.,101,.,
CCc1ccc(S(=O)(=O)Nc2ccc(O)c3c(=O)cc(-c4ccccc4Cl)oc23)cc1,.,.,i,.,i,98,.,
CC(=O)[C@H]1[C@H]([C@H](O)[C@H](O)CO)O[C@](O)(C(=O)O)C[C@@H]1O,.,.,i,.,i,101,.,
CC1=CC(=C2C(=O)c3ccccc3C2=O)C=C(C)N1Cc1ccco1,-6,1,i,-2,i,66*,103,
COc1cc(-c2cc3nc(NCCc4ccc(S(N)(=O)=O)cc4)ccn3n2)cc(OC)c1OC,.,.,.,.,.,60*,100,
COc1cc2c(C(=O)NCCN(C)C)cn(CC(C)C)c(=O)c2cc1OC,.,.,i,.,i,69*,101,
CCOC(=O)C(C)NC(=O)CCc1nnc2ccc(N3CCC(C)CC3)nn12 (configuration not stated),.,.,i,.,i,72*,99,
O=c1cc[nH]c2c1ccc1c(=O)cc[nH]c12,.,.,i,.,i,102,.,
COc1ccc(-c2nnc3n2CCCCC3)cc1OC,.,.,i,.,i,87,.,
FC(F)Oc1ccc(-n2cc(-c3ccccc3)[n+]3c2CCCCC3)cc1,.,.,i,.,i,95,.,
CCOC(=O)CCNC(=O)N1CCCC(C(=O)c2cccc(Cl)c2)C1 (configuration not stated),-15,1.1,i,-9,i,99,.,
CCN(CC)S(=O)(=O)c1cccc(-c2nnc(SCC(=O)NCCC3=CCCCC3)n2N)c1,-8,1,i,-2,i,71*,100,
COc1ccc(-c2cc(C(=O)Nc3ccc(OC)c(OC)c3)[nH]n2)c(C)c1,.,.,.,.,.,70*,98,
Cn1c(=O)c2c(ncn2CC(=O)NC(C)(C)C)n(C)c1=O,-7,1,i,-1,i,74*,99,
Cc1cc(C)c(S(=O)(=O)c2cccc(Cl)c2)c(=O)[nH]1,.,.,i,.,i,92,.,
COc1ccc(CCCNC(=O)C2(C)Cc3c(-c4ccc(C(N)=O)cc4)ccnc3O2)cc1 (configuration not stated),.,.,.,.,.,71*,98,
Cc1onc(-c2c(F)cccc2Cl)c1C(=O)Nc1nccs1,3,1,i,-5,i,89,.,
Cc1ccc(NS(=O)(=O)Cc2ccccc2)cc1Cl,.,.,i,.,i,96,.,
CS(=O)(=O)N1CCCCC1c1cc(C(=O)NCc2ccc(Cl)c(Cl)c2)no1 (configuration not stated),.,.,.,.,.,103,.,
SMILES,TNAP inh noacc,TNAP act hi DEA,CHT block,TNAP inh hi DEA,CHT allo act,ABCB6 inh MLPCN,ABCB6 inh CP1,others
O=C(Nc1ccc(F)cc1)c1nc(S(=O)(=O)Cc2ccccc2)ncc1Cl,.,.,i,.,i,46*,93,
CCn1c(SCC#N)nc2c(c1=O)C1(CCCC1)Cc1ccccc1-2,-5,1,i,-4,i,71*,101,
O=C(/C=C/[C@H]1O[C@@H](n2cnc3c(NC(=O)c4ccccc4)ncnc32)[C@H](O)[C@@H]1O)NCc1cccs1,.,.,.,.,.,94,.,
COc1ccccc1OCc1nnc(SCC(=O)c2cc(Cl)ccc2OC)o1,-8,1,i,-2,i,68*,98,
Cc1ccc(OCCN2CCN(c3nc(NCc4ccco4)c4ccccc4n3)CC2)cc1,-40,1.1,i,-7,i,97,.,
CCC(C)NC(=O)CCc1nnc2ccc(N3CCC(C)CC3)nn12 (configuration not stated),.,.,i,.,i,61*,99,
O=C1NC(=O)/C(=C/c2ccc(-c3cc(C(=O)O)ccc3Cl)o2)S1,.,.,i,.,i,102,.,
CC(C)CCN1CCN(Cc2nc(-c3ccc(F)cc3)cs2)CC1CCO (configuration not stated),-6,1,i,-2,i,96,.,
CCN1C(=O)c2ccccc2S(=O)(=O)c2ccc(C(=O)NCCCN(CC(C)C)CC(C)C)cc21,.,.,i,.,i,66*,101,
CCOc1ccc(C2Nc3ccccc3NC3=C2C(=O)CC(C)(C)C3)cc1OC (configuration not stated),.,.,i,.,i,66*,99,
Nc1nc(SCc2c(F)cccc2Cl)[nH]c(=O)c1-c1ccccc1,-8,1,i,-2,i,50*,98,
CCN(CC)c1ccc(/C=N/NC(=O)CCC(=O)NCc2ccccc2)c(O)c1,-66,1,i,2,i,97,.,
Clc1ccccc1-c1nnc2sc(C3COc4ccccc4O3)nn12 (configuration not stated),47,1,i,0,i,44*,100,
CC(C)(C)C1CCC(N2CCN(c3ccccc3)CC2)CC1 (configuration not stated),.,.,i,.,i,100,.,
O=c1ccn(Cc2ccccc2)c2ccccc12,.,.,i,.,i,72*,97,
Cc1c(CCOC(=O)C23CC4(C)CC(C)(CC(C)(C4)C2)C3)sc[n+]1CC(=O)c1ccccc1,18,0.8,i,22,i,96,.,
COc1ccc(C(C)=O)cc1CSc1nncn1C,-12,1,i,-3,i,92,.,
COc1ccccc1CNC(=O)c1c(N)n(CCCN2CCOCC2)c2nc3ccccc3nc12,-12,1,.,-2,.,108,.,
O=C(CN1C(=O)c2cccc3cccc1c23)N1CCN(c2ccc(F)cc2)CC1,-4,1,i,0,i,60*,104,
COC(=O)c1ccc(COc2ccc3c(C)c(C)c(=O)oc3c2C)o1,-12,1.1,.,-7,.,.,.,
COc1cc(C(=O)Nc2ccc(S(=O)(=O)Nc3nccc(C)n3)cc2)c([N+](=O)[O-])cc1OC,.,.,i,.,i,98,.,
CC1(C)CC(=O)c2cc(C(=O)NC3CCSC3=O)c(=O)n(-c3ccc(Cl)cc3)c2C1 (configuration not stated),-9,0.9,i,5,i,63*,101,
